Common to all, as to format: functional, cell-based
In experiment [1] the target is T1, Pyroglutamylated RF-amide peptide receptor (Homo sapiens) (UniProt Q96P65).
T1 sequence (whole entry): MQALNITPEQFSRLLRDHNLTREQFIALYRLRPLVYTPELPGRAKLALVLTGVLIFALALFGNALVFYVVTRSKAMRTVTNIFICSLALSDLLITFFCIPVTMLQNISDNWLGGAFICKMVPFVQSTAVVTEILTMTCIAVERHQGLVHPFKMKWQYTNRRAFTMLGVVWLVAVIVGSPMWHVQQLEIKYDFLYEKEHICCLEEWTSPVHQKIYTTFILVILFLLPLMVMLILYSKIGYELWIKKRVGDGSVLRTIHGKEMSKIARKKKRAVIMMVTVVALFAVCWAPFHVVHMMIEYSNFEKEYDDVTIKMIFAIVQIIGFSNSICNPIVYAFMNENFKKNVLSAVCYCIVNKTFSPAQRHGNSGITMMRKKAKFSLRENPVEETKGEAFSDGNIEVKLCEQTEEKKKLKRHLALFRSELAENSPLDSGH
As to the kind of experiment: Antagonist activity at DYKDDDDK-flagged human GPR103 receptor expressed in CHO-K1 cells co-expressing G-protein alpha16 assessed as inhibition of 26RFa-induced calcium mobilization after 2 mins by fluorometric analysis. Summed up:
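Same Gα16/flag-hGPR103 CHO-K1 cells, Fluo-4AM loading and HBSS/probenecid/HEPES buffer. Triplicates; IC50 reported as mean ± SEM of at least three experiments.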
Background: Calcium assays in cells follow changes in intracellular calcium, usually with a dye or a luminescent sensor.

Experiment [2] has as its target T1, Pyroglutamylated RF-amide peptide receptor (Homo sapiens). The experiment can be described thus: Agonist activity at DYKDDDDK-flagged human GPR103 receptor expressed in CHO-K1 cells co-expressing G-protein alpha16 assessed as stimulation of calcium mobilization at 10' -12 to 10^-5 M after 2 mins by fluorometric analysis. Summed up: (§1)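 CHO-K1 cells stably expressing Gα16 and C-terminally flag-tagged human GPR103 (Geneticin-selected), plated at 40 000 cells/well 24 h before assay. Loaded with 2 μM Fluo-4AM for 1 h, washed, then 30 min in HBSS with 2.5 mM probenecid and 5 mM HEPES. Peptides added at 10^-12 to 10^-5 M final and fluorescence read for 2 min. Triplicates; EC50 from sigmoidal variable-slope fit, at least three experiments.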

In experiment [3] the target is T2, Pyroglutamylated RF-amide peptide receptor (Homo sapiens, UniProt Q96P65).
T2 sequence (Q96P65 whole entry): T1 sequence (whole entry)
As to the kind of experiment: Agonist activity at DYKDDDDK-flagged human GPR103 receptor expressed in CHO-K1 cells co-expressing G-protein alpha16 assessed as stimulation of calcium mobilization after 2 mins by fluorometric analysis. Summed up:
as §1

Activity calls are given as the source filed them. The rule behind the calls is not given here. Residues, ends and D or L forms follow the SMILES beside them. *: point of attachment. Phenylacetyl(4-F) = O=C(Cc1ccc(F)cc1)*; NBn2 = c1ccc(CN(Cc2ccccc2)*)cc1; X2 = CN(C)C(=NCC(=O)*)N(C)C; X3 = C1CCN(N(N2CCCCC2)*)CC1; NHBn = c1ccc(CN*)cc1; Piv = CC(C)(C)C(=O)*

Regarding `N=C(N)NCCC[C@@H](NC(=O)[C@H](Cc1ccccc1)NC(=O)[C@H](CO)NC(=O)[C@H](Cc1ccccc1)NC(=O)CNC(=O)CN)C(=O)N[C@@H](Cc1ccccc1)C(N)=O`, the inhibition entry in experiment [1] is “inactive”. Also, the outcome in experiment [2] was inactive.

`N=C(N)NCCC[C@H](NC(=O)[C@@H](Cc1ccccc1)NC(=O)[C@H](CO)NC(=O)[C@H](Cc1ccccc1)NC(=O)CNC(=O)CN)C(=O)N[C@@H](Cc1ccccc1)C(N)=O`: the inhibition result in experiment [1] was “inactive”. Besides, in experiment [2], the result was inactive.

Take `N=C(N)NCCC[C@H](NC(=O)[C@H](Cc1ccccc1)NC(=O)[C@H](CO)NC(=O)[C@@H](Cc1ccccc1)NC(=O)CNC(=O)CN)C(=O)N[C@@H](Cc1ccccc1)C(N)=O`: the inhibition entry in experiment [1] was “inactive”. Moreover, in experiment [2], the outcome was inactive.

In the case of `N=C(N)NCCC[C@H](NC(=O)[C@H](Cc1ccccc1)NC(=O)[C@H](CO)NC(=O)[C@H](Cc1ccccc1)NC(=O)CNC(=O)CN)C(=O)N[C@H](Cc1ccccc1)C(N)=O`, in experiment [1], the inhibition result was “inactive”. Also, the result in experiment [2] was inactive.

In the case of `N=C(N)NCCC[C@H](NC(=O)[C@H](Cc1ccccc1)NC(=O)[C@H](CO)NC(=O)[C@@H](N)Cc1ccccc1)C(=O)N[C@@H](Cc1ccccc1)C(N)=O` (H-FSFRF-NH2), the result in experiment [2] was inactive.

Regarding `C[C@H](NC(=O)[C@H](CO)NC(=O)[C@H](Cc1ccccc1)NC(=O)CNC(=O)CN)C(=O)N[C@@H](CCCNC(=N)N)C(=O)N[C@@H](Cc1ccccc1)C(N)=O` (H-GGFSARF-NH2), the inhibition result in experiment [1] is “inactive”. Moreover, in experiment [2], the result was inactive.

With `N=C(N)NCCC[C@H](NC(=O)[C@H](Cc1ccccc1)NC(=O)[C@H](CO)NC(=O)[C@H](Cc1ccccc1)NC(=O)CNC(=O)CN)C(=O)N[C@@H](Cc1ccccc1)C(=O)N(Cc1ccccc1)Cc1ccccc1` (H-GGFSFRF-NBn2), the outcome in experiment [2] was inactive.

On to `CC(C)C[C@H](NC(=O)[C@@H]1CCCN1)C(=O)NCC(=O)N[C@@H](CC(N)=O)C(=O)N[C@@H](CC(C)C)C(=O)N[C@@H](C)C(=O)N[C@@H](CCC(=O)O)C(=O)N[C@@H](CCC(=O)O)C(=O)N[C@@H](CC(C)C)C(=O)N[C@@H](CC(N)=O)C(=O)NCC(=O)N[C@@H](Cc1ccc(O)cc1)C(=O)N[C@@H](CO)C(=O)N[C@@H](CCCN=C(N)N)C(=O)N[C@@H](CCCCN)C(=O)N[C@@H](CCCCN)C(=O)NCC(=O)NCC(=O)N[C@@H](Cc1ccccc1)C(=O)N[C@@H](CO)C(=O)N[C@@H](Cc1ccccc1)C(=O)N[C@@H](CCCN=C(N)N)C(=O)N[C@@H](Cc1ccccc1)C(N)=O` (H-PLGNLAEELNGYSRKKGGFSFRF-NH2), for which, in experiment [3], the concentration giving a half-maximal response (EC50) (as a rule, the concentration at which the effect is half-maximal) came to 0.0432 µM.

`N=C(N)NCCC[C@H](NC(=O)[C@H](Cc1ccccc1)NC(=O)[C@H](CO)NC(=O)[C@H](Cc1ccccc1)NC(=O)CNC(=O)CNC(=O)[C@H](CCCCN)NC(=O)[C@H](CCCCN)NC(=O)[C@@H](N)CCCNC(=N)N)C(=O)N[C@@H](Cc1ccccc1)C(N)=O` (H-RKKGGFSFRF-NH2): the EC50 in experiment [3] is 0.282 µM.

As to `NCCCC[C@H](NC(=O)[C@H](CCCCN)NC(=O)[C@H](CCCN=C(N)N)NC(=O)[C@@H](N)CO)C(=O)NCC(=O)NCC(=O)N[C@@H](Cc1ccccc1)C(=O)N[C@@H](CO)C(=O)N[C@@H](Cc1ccccc1)C(=O)N[C@@H](CCCN=C(N)N)C(=O)N[C@@H](Cc1ccccc1)C(N)=O` (H-SRKKGGFSFRF-NH2), the EC50 in experiment [3] amounted to 0.237 µM.

With `CC(C)C[C@H](NC(=O)[C@H](CC(N)=O)NC(=O)CNC(=O)[C@H](CC(C)C)NC(=O)[C@@H]1CCCN1C(=O)CNC(=O)[C@H](CO)NC(=O)[C@@H](N)[C@@H](C)O)C(=O)N[C@@H](C)C(=O)N[C@@H](CCC(=O)O)C(=O)N[C@@H](CCC(=O)O)C(=O)N[C@@H](CC(C)C)C(=O)N[C@@H](CC(N)=O)C(=O)NCC(=O)N[C@@H](Cc1ccc(O)cc1)C(=O)N[C@@H](CO)C(=O)N[C@@H](CCCNC(=N)N)C(=O)N[C@@H](CCCCN)C(=O)N[C@@H](CCCCN)C(=O)NCC(=O)NCC(=O)N[C@@H](Cc1ccccc1)C(=O)N[C@@H](CO)C(=O)N[C@@H](Cc1ccccc1)C(=O)N[C@@H](CCCNC(=N)N)C(=O)NCc1ccccc1` (H-TSGPLGNLAEELNGYSRKKGGFSFR-NHBn), the EC50 in experiment [3] came out at 0.067 µM.

Consider `CC(C)C[C@H](NC(=O)[C@H](CC(N)=O)NC(=O)CNC(=O)[C@H](CC(C)C)NC(=O)[C@@H]1CCCN1C(=O)CNC(=O)[C@H](CO)NC(=O)[C@@H](N)[C@@H](C)O)C(=O)N[C@@H](C)C(=O)N[C@@H](CCC(=O)O)C(=O)N[C@@H](CCC(=O)O)C(=O)N[C@@H](CC(C)C)C(=O)N[C@@H](CC(N)=O)C(=O)NCC(=O)N[C@@H](Cc1ccc(O)cc1)C(=O)N[C@@H](CO)C(=O)N[C@@H](CCCNC(=N)N)C(=O)N[C@@H](CCCCN)C(=O)N[C@@H](CCCCN)C(=O)NCC(=O)NCC(=O)N[C@@H](Cc1ccccc1)C(=O)N[C@@H](CO)C(=O)N[C@@H](Cc1ccccc1)C(=O)N[C@@H](CCCNC(=N)N)C(=O)N[C@@H](Cc1ccccc1)C(=O)N(Cc1ccccc1)Cc1ccccc1` (H-TSGPLGNLAEELNGYSRKKGGFSFRF-NBn2), for which the EC50 in experiment [3] is 0.166 µM.

On to `CC(C)C[C@H](NC(=O)[C@H](CC(N)=O)NC(=O)CNC(=O)[C@H](CC(C)C)NC(=O)[C@@H]1CCCN1C(=O)CNC(=O)[C@H](CO)NC(=O)[C@@H](N)[C@@H](C)O)C(=O)N[C@@H](C)C(=O)N[C@@H](CCC(=O)O)C(=O)N[C@@H](CCC(=O)O)C(=O)N[C@@H](CC(C)C)C(=O)N[C@@H](CC(N)=O)C(=O)NCC(=O)N[C@@H](Cc1ccc(O)cc1)C(=O)N[C@@H](CO)C(=O)N[C@@H](CCCNC(=N)N)C(=O)N[C@@H](CCCCN)C(=O)N[C@@H](CCCCN)C(=O)NCC(=O)NCC(=O)N[C@@H](Cc1ccccc1)C(=O)N[C@@H](CO)C(=O)N[C@@H](Cc1ccccc1)C(=O)N[C@@H](CCCNC(=N)N)C(=O)N[C@@H](Cc1ccccc1)C(N)=O` (H-TSGPLGNLAEELNGYSRKKGGFSFRF-NH2), for which the EC50 in experiment [3] worked out at 0.0104 µM.

In the case of `CC(C)C[C@H](NC(=O)[C@H](CC(N)=O)NC(=O)CNC(=O)[C@H](CC(C)C)NC(=O)[C@@H]1CCCN1C(=O)CNC(=O)[C@H](CO)NC(=O)[C@@H](N)[C@@H](C)O)C(=O)N[C@@H](C)C(=O)N[C@@H](CCC(=O)O)C(=O)N[C@@H](CCC(=O)O)C(=O)N[C@@H](CC(C)C)C(=O)N[C@@H](CC(N)=O)C(=O)NCC(=O)N[C@@H](Cc1ccc(O)cc1)C(=O)N[C@@H](CO)C(=O)N[C@@H](CCCN=C(N)N)C(=O)N[C@@H](CCCCN)C(=O)N[C@@H](CCCCN)C(=O)NCC(=O)NCC(=O)N[C@@H](Cc1ccccc1)C(=O)N[C@@H](CO)C(=O)N[C@@H](Cc1ccccc1)C(=O)N[C@@H](CCCN=C(N)N)C(=O)N[C@@H](Cc1ccccc1)C(=O)NCc1ccccc1` (H-TSGPLGNLAEELNGYSRKKGGFSFRF-NHBn), the EC50 in experiment [3] was found to be 0.039 µM.

On to `CC(C)C[C@H](NC(=O)[C@H](CC(N)=O)NC(=O)CNC(=O)[C@H](CC(C)C)NC(=O)[C@@H]1CCCN1C(=O)CNC(=O)[C@H](CO)NC(=O)[C@@H](N)[C@@H](C)O)C(=O)N[C@@H](C)C(=O)N[C@@H](CCC(=O)O)C(=O)N[C@@H](CCC(=O)O)C(=O)N[C@@H](CC(C)C)C(=O)N[C@@H](CC(N)=O)C(=O)NCC(=O)N[C@@H](Cc1ccc(O)cc1)C(=O)N[C@@H](CO)C(=O)N[C@@H](CCCNC(=N)N)C(=O)N[C@@H](CCCCN)C(=O)N[C@@H](CCCCN)C(=O)NCC(=O)NCC(=O)N[C@@H](Cc1ccccc1)C(=O)N[C@@H](CO)C(=O)N[C@@H](Cc1ccccc1)C(=O)N[C@@H](CCCNC(=N)N)C(=O)N[C@@H](Cc1ccccc1)C(=O)N(N1CCCCC1)N1CCCCC1` (H-TSGPLGNLAEELNGYSRKKGGFSFRF-X3), for which the EC50 in experiment [3] turned out to be 0.282 µM.

As for `NCCCC[C@H](NC(=O)[C@H](CCCCN)NC(=O)[C@H](CCCN=C(N)N)NC(=O)[C@H](CO)NC(=O)[C@@H](N)Cc1ccc(O)cc1)C(=O)NCC(=O)NCC(=O)N[C@@H](Cc1ccccc1)C(=O)N[C@@H](CO)C(=O)N[C@@H](Cc1ccccc1)C(=O)N[C@@H](CCCN=C(N)N)C(=O)N[C@@H](Cc1ccccc1)C(N)=O` (H-YSRKKGGFSFRF-NH2), the EC50 in experiment [3] came to 0.138 µM.

As for `CC(C)(C)C(=O)NCC(=O)NCC(=O)N[C@@H](Cc1ccccc1)C(=O)N[C@@H](CO)C(=O)N[C@@H](Cc1ccccc1)C(=O)N[C@@H](CCCN=C(N)N)C(=O)N[C@@H](Cc1ccccc1)C(N)=O` (Piv-GGFSFRF-NH2), the EC50 in experiment [3] stood at 2.54 µM.

Take `CN(C)C(=NCC(=O)N[C@@H](Cc1ccccc1)C(=O)N[C@@H](CO)C(=O)N[C@@H](Cc1ccccc1)C(=O)N[C@@H](CCCNC(=N)N)C(=O)N[C@@H](Cc1ccccc1)C(N)=O)N(C)C` (X2-FSFRF-NH2): the EC50 in experiment [3] worked out at 0.455 µM.

Regarding `NC(=O)[C@H](Cc1ccccc1)NC(=O)[C@H](CCCN=C(N)N)NC(=O)[C@H](Cc1ccccc1)NC(=O)[C@H](CO)NC(=O)[C@H](Cc1ccccc1)NC(=O)CNC(=O)CNC(=O)Cc1ccc(F)cc1` ({Phenylacetyl(4-F)}-GGFSFRF-NH2), the EC50 in experiment [3] was determined as 0.83 µM.

The record behind these values is ChEMBL document CHEMBL1800022, “Structure-activity relationships of a series of analogues of the RFamide-related peptide 26RFa” (J Med Chem, 2011).
